Data reported in ChEMBL document CHEMBL4732167, “Structure based design, synthesis, and biological evaluation of imidazole derivatives targeting dihydropteroate synthase enzyme” (Bioorg Med Chem Lett, 2021).
Converted amounts (≈) assume the structure as drawn.

Experiments:
[1] = Antioxidant activity assessed as DPPH radical scavenging activity at 75 ug/ml (reference value: 22 to 40.2 %); assay type: functional; conditions: dose 75.0 µg/ml
In short: (§1)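 DPPH radical scavenging was measured at 0, 25, 50, 75 and 100 µg/ml of each compound. Ascorbic acid was the reference.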

[2] = Antioxidant activity assessed as hydrogen peroxide radical scavenging activity at 50 ug/ml (reference value: 23.6 to 43.1 %); assay type: functional; conditions: dose 50.0 µg/ml
In short: (§2)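 Hydrogen peroxide scavenging was measured across a compound series of 0, 25, 50, 75 and 100 µg/ml.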

[3] = test system: Enterococcus; test: Antibacterial activity against vancomycin-resistant Enterococcus assessed as inhibition of bacterial growth; assay type: functional
In short: (§3)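 Growth inhibition of the drug-resistant strain was read out as the minimum inhibitory concentration (MIC), reported in µg/mL. The same protocol was also run on an ESBL strain.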

[4] = Antioxidant activity assessed as nitric oxide radical scavenging activity at 100 ug/ml (reference value: 25.8 to 41.6 %); assay type: functional; conditions: dose 100.0 µg/ml
In short: (§4)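 Nitric oxide radical scavenging was tested at 0, 25, 50, 75 and 100 µg/ml of compound.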

[5] = test system: Staphylococcus aureus; test: Antibacterial activity against methicillin-resistant Staphylococcus aureus assessed as inhibition of bacterial growth; assay type: functional; in short: as §3
[6] = test system: Bacteria; test: Antibacterial activity against ESBL-producing bacteria assessed as bacterial growth inhibition; assay type: functional
In short: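 Values are minimum inhibitory concentrations (MIC) in µg/mL, determined at an outside microbiology laboratory.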

[7] = Antioxidant activity assessed as nitric oxide radical scavenging activity at 50 ug/ml (reference value: 25.8 to 41.6 %); assay type: functional; conditions: dose 50.0 µg/ml; in short: as §4
[8] = test system: Staphylococcus aureus; test: Antibacterial activity against Staphylococcus aureus MTCC 96 assessed as bacterial growth inhibition; assay type: functional
[9] = test system: Plasmodium falciparum; test: Antimalarial activity against Plasmodium falciparum assessed as parasite growth inhibition; assay type: functional, organism-based
[10] = Antioxidant activity assessed as DPPH radical scavenging activity at 50 ug/ml (reference value: 22 to 40.2 %); assay type: functional; conditions: dose 50.0 µg/ml; in short: as §1
[11] = Antioxidant activity assessed as DPPH radical scavenging activity at 100 ug/ml (reference value: 22 to 40.2 %); assay type: functional; conditions: dose 100.0 µg/ml; in short: as §1
[12] = Antioxidant activity assessed as nitric oxide radical scavenging activity at 25 ug/ml (reference value: 25.8 to 41.6 %); assay type: functional; conditions: dose 25.0 µg/ml; in short: as §4
[13] = Antioxidant activity assessed as hydrogen peroxide radical scavenging activity at 25 ug/ml (reference value: 23.6 to 43.1 %); assay type: functional; conditions: dose 25.0 µg/ml; in short: as §2
[14] = Antioxidant activity assessed as DPPH radical scavenging activity at 100 dilution; assay type: functional
[15] = Antioxidant activity assessed as hydrogen peroxide radical scavenging activity at 100 ug/ml (reference value: 23.6 to 43.1 %); assay type: functional; conditions: dose 100.0 µg/ml; in short: as §2
[16] = test system: Streptococcus pyogenes; test: Antibacterial activity against Streptococcus pyogenes MTCC 442 assessed as bacterial growth inhibition; assay type: functional
[17] = Antioxidant activity assessed as nitric oxide radical scavenging activity at 75 ug/ml (reference value: 25.8 to 41.6 %); assay type: functional; conditions: dose 75.0 µg/ml; in short: as §4
[18] = test system: Aspergillus niger; test: Antifungal activity against Aspergillus niger MTCC 282 assessed as fungal growth inhibition; assay type: functional
[19] = test system: Escherichia coli; test: Antibacterial activity against Escherichia coli MTCC 443 assessed as bacterial growth inhibition; assay type: functional
[20] = Antioxidant activity assessed as hydrogen peroxide radical scavenging activity at 75 ug/ml (reference value: 23.6 to 43.1 %); assay type: functional; conditions: dose 75.0 µg/ml; in short: as §2
[21] = test system: Aspergillus clavatus; test: Antifungal activity against Aspergillus clavatus MTCC 1323 assessed as fungal growth inhibition; assay type: functional
[22] = test system: Candida albicans; test: Antifungal activity against Candida albicans MTCC 227 assessed as fungal growth inhibition; assay type: functional
[23] = test system: Mycobacterium tuberculosis; test: Antibacterial activity against Mycobacterium tuberculosis H37Rv assessed as bacterial growth inhibition; assay type: functional
[24] = Antioxidant activity assessed as DPPH radical scavenging activity at 25 ug/ml (reference value: 22 to 40.2 %); assay type: functional; conditions: dose 25.0 µg/ml; in short: as §1
[25] = test system: Pseudomonas aeruginosa; test: Antibacterial activity against Pseudomonas aeruginosa MTCC 1688 assessed as bacterial growth inhibition; assay type: functional

Row | Compound | Activity [1] | Activity [2] | MIC [3] | Activity [4] | MIC [5] | MIC [6] | Activity [7] | MIC [8] | IC50 [9] | Activity [10] | Activity [11] | Activity [12] | Activity [13] | Activity [15] | MIC [16] | Activity [17] | MFC [18] | MIC [19] | Activity [20] | Activity [24] | other results
1 | CC(=O)c1c(C)nc(SCC(=O)Nc2ccc(OC(=O)c3cccs3)cc2)n1-c1ccc(F)cc1 | 65.4% | 59.3% | 125 µg/mL (≈ 245 µM) | 89.1% | 250 µg/mL (≈ 491 µM) | 125 µg/mL (≈ 245 µM) | 59.3% | 125 µg/mL (≈ 245 µM) | 1.14 µg/mL (≈ 2.24 µM) | 51.4% | 89.6% | 50.6% | 48.6% | 79.6% | 125 µg/mL (≈ 245 µM) | 79.5% | 500 µg/mL (≈ 981 µM) | 100 µg/mL (≈ 196 µM) | 67.6% | 44.3% | Activity [14]: 89.6%; MFC [21]: 250 µg/mL (≈ 491 µM); MFC [22]: 500 µg/mL (≈ 981 µM); MIC [23]: 100 µg/mL (≈ 196 µM); MIC [25]: 62.5 µg/mL (≈ 123 µM)
2 | O=C1O[C@H]([C@@H](O)CO)C(O)=C1O | 89% | 80.6% |  | 91.7% |  |  | 80.6% |  |  | 80.6% | 91.7% | 75.1% | 75.1% | 91.7% |  | 89% |  |  | 89% | 75.1% | Activity [14]: 91.7%
3 | CC(=O)c1c(C)nc(SCC(=O)Nc2ccc(OCc3ccc(F)cc3)cc2)n1-c1ccc(F)cc1 | 71.6% | 53.4% | 125 µg/mL (≈ 246 µM) | 89.6% | 100 µg/mL (≈ 197 µM) | 250 µg/mL (≈ 493 µM) | 60.4% | 62.5 µg/mL (≈ 123 µM) | 0.82 µg/mL (≈ 1.62 µM) | 56.4% | 89.4% | 46.8% | 46.1% | 71.2% | 125 µg/mL (≈ 246 µM) | 70.3% | 1000 µg/mL (≈ 1970 µM) | 125 µg/mL (≈ 246 µM) | 63.1% | 34.8% | Activity [14]: 89.4%; MFC [21]: 500 µg/mL (≈ 985 µM); MFC [22]: 500 µg/mL (≈ 985 µM); MIC [23]: 100 µg/mL (≈ 197 µM); MIC [25]: 100 µg/mL (≈ 197 µM)
4 | COc1ccc(-n2c(SCC(=O)Nc3ccc(OC(=O)c4cccs4)cc3)nc(C)c2C(C)=O)cc1 | 68.1% | 61% | 100 µg/mL (≈ 192 µM) | 81.7% | 100 µg/mL (≈ 192 µM) | 62.5 µg/mL (≈ 120 µM) | 69.1% | 25 µg/mL (≈ 47.9 µM) | 0.45 µg/mL (≈ 0.863 µM) | 56.1% | 81.6% | 42.3% | 39.4% | 82.3% | 50 µg/mL (≈ 95.9 µM) | 76.8% | 500 µg/mL (≈ 959 µM) | 12.5 µg/mL (≈ 24 µM) | 76.4% | 46.8% | MFC [21]: 500 µg/mL (≈ 959 µM); MFC [22]: 1000 µg/mL (≈ 1920 µM); MIC [23]: 25 µg/mL (≈ 47.9 µM); MIC [25]: 12.5 µg/mL (≈ 24 µM)
5 | CC(=O)c1c(C)nc(SCC(=O)Nc2ccc(OCc3ccc(F)cc3)cc2)n1-c1ccc(Cl)cc1 | 67% | 68.4% | 62.5 µg/mL (≈ 119 µM) | 89.5% | 125 µg/mL (≈ 239 µM) | 62.5 µg/mL (≈ 119 µM) | 58.3% | 100 µg/mL (≈ 191 µM) | 0.73 µg/mL (≈ 1.39 µM) | 58.6% | 91% | 50.8% | 51% | 88.1% | 100 µg/mL (≈ 191 µM) | 84.3% | 1000 µg/mL (≈ 1910 µM) | 50 µg/mL (≈ 95.4 µM) | 74.5% | 42.9% | MFC [21]: 1000 µg/mL (≈ 1910 µM); MFC [22]: 1000 µg/mL (≈ 1910 µM); MIC [23]: 62.5 µg/mL (≈ 119 µM); MIC [25]: 25 µg/mL (≈ 47.7 µM)
6 | CC(=O)c1c(C)nc(SCC(=O)Nc2ccc(OC(=O)c3ccco3)cc2)n1-c1ccc(Br)cc1 | 64.8% | 68.7% | 250 µg/mL (≈ 451 µM) | 86.7% | 100 µg/mL (≈ 180 µM) | 250 µg/mL (≈ 451 µM) | 65.3% | 100 µg/mL (≈ 180 µM) | 1.18 µg/mL (≈ 2.13 µM) | 57.1% | 88.7% | 49.3% | 51.7% | 86.5% | 250 µg/mL (≈ 451 µM) | 75.8% | 500 µg/mL (≈ 902 µM) | 100 µg/mL (≈ 180 µM) | 79% | 43.2% | MFC [21]: 500 µg/mL (≈ 902 µM); MFC [22]: 1000 µg/mL (≈ 1800 µM); MIC [23]: 25 µg/mL (≈ 45.1 µM); MIC [25]: 250 µg/mL (≈ 451 µM)
7 | CC(=O)c1c(C)nc(SCC(=O)Nc2ccc(OCc3ccccc3)cc2)n1-c1ccc(F)cc1 | 62.3% | 63.7% | 250 µg/mL (≈ 511 µM) | 85.9% | 1000 µg/mL (≈ 2040 µM) | 125 µg/mL (≈ 255 µM) | 60.8% | 500 µg/mL (≈ 1020 µM) | 0.45 µg/mL (≈ 0.919 µM) | 56.2% | 84.7% | 45.7% | 47.4% | 91.8% | 250 µg/mL (≈ 511 µM) | 72.4% | > 1000 µg/mL | 100 µg/mL (≈ 204 µM) | 84% | 46.8% | MFC [21]: > 1000 µg/mL; MFC [22]: 1000 µg/mL (≈ 2040 µM); MIC [23]: 62.5 µg/mL (≈ 128 µM); MIC [25]: 125 µg/mL (≈ 255 µM)
